Source: ChEMBL document CHEMBL1137637, “Quinuclidine derivatives as potential antiparasitics” (Antimicrob Agents Chemother, 2007)
Values after ≈ are worked out from the molar mass of the structure shown.

Columns and labels:
[1] = target: T1, Farnesyltransferase, putative (Leishmania major, UniProt Q4Q5W4); assay: Inhibition of Leishmania major recombinant squalene synthase expressed in Escherichia coli by liquid scintillation counter
T1 sequence (Q4Q5W4 whole entry): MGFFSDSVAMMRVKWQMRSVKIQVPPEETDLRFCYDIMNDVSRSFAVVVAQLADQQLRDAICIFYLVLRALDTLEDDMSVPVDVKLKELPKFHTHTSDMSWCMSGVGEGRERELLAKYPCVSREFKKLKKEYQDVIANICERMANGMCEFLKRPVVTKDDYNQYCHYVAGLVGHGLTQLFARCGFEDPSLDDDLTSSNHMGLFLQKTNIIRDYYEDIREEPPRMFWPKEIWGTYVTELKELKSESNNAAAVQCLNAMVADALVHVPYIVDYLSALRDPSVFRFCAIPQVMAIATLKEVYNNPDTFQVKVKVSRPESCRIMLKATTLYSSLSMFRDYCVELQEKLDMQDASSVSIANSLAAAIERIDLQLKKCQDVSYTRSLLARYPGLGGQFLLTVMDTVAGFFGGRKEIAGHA
Outline: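 Soluble E. coli extract expressing L. major SQS truncated by 16 N-terminal and 40 C-terminal residues. Buffer: 50 mM phosphate pH 7.4, 20 mM MgCl2, 5 mM CHAPS, 1% Tween 80, 10 mM DTT, BSA, 0.25 mM NADPH, and a glucose-6-phosphate/G6PDH regenerating system. Substrate 0.5 μM radiolabelled farnesyl pyrophosphate. Squalene band counted by scintillation. IC50 from hyperbolic plot of five concentrations in duplicate, usually run twice.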

[2] = system: Leishmania amazonensis; assay: Antileishmanial activity against Leishmania mexicana amazonensis promastigotes by trypan blue exclusion method; assay type: functional, organism-based
Outline: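 L. mexicana amazonensis promastigotes cultured in liver infusion-tryptose medium with lactalbumin and 10% FCS at 26°C, unagitated. Cultures started at 2 × 10⁶ cells/ml and drug added at 0.5–1 × 10⁷ cells/ml. Density counted by electronic particle counter and hemocytometer. Viability by trypan blue exclusion. Triplicate growth experiments.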

[3] = system: Leishmania donovani; assay: Antileishmanial activity against Leishmania donovani MHOM/ET/67/L82 axenic amastigotes after 72 hrs by resazurin assay; assay type: functional, organism-based; conditions: MHOM/ET/67/L82, 72 h
Outline: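 L. donovani MHOM/ET/67/L82 amastigotes grown axenically at 37°C in synthetic minimal medium at pH 5.4 with 10% heat-inactivated FBS under 5% CO2. 1 × 10⁵ amastigotes per well with seven threefold dilutions, 30 to 0.041 μg/ml. After 72 h, resazurin added for 2–4 h more. Fluorescence read at ex 536/em 588 nm. IC50 taken from sigmoidal curve. Run in duplicate, with an independent repeat for actives.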

[4] = system: Leishmania amazonensis; assay: Inhibition of sterol biosynthesis in Leishmania mexicana amazonensis promastigotes assessed as reduction in endogenous episterol level at 10 uM after 96 hrs by gas-liquid chromatography; assay type: functional; set-up: scale not given: the % may be the effect or the level left
Outline: (§1)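 L. mexicana promastigotes exposed to compound for 96 h. Total lipids extracted and neutral sterols separated from polar lipids by silicic acid column chromatography. Sterols analysed by TLC and by quantitative capillary gas-liquid chromatography with mass spectrometry. Composition expressed as mass % of free sterols, compared with untreated control.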

[5] = system: Trypanosoma cruzi; assay: Antitrypanosomal activity against trypomastigotes of Trypanosoma cruzi Tulahuen C2C4 containing lacZ gene in rat L6 cells after 4 days by chlorophenol red-beta-D-galactopyranoside/Nonidet assay; assay type: functional, organism-based; conditions: Tulahuen C2C4, L6, 96 h
Outline: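 L-6 rat myoblasts seeded at 2,000 cells/well in RPMI 1640 with 10% FBS and 2 mM L-glutamine. After 24 h, 5,000 T. cruzi Tulahuen C2C4 lacZ trypomastigotes added with serial drug dilution. Incubated at 37°C in 5% CO2 for 4 days. CPRG/Nonidet substrate added and colour read at 540 nm after 2–4 h. IC50 from sigmoidal curve. Duplicate determinations.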

[6] = system: L6; assay: Cytotoxicity against rat L6 cells after 72 hrs by resazurin assay; assay type: cell-based; conditions: L6, 72 h
Outline: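 L-6 cells seeded at 4 × 10⁴ cells/ml in RPMI 1640 with 10% FBS and 2 mM L-glutamine. After 24 h, medium replaced with serial drug dilution and incubated for 72 h at 37°C in 5% CO2. Resazurin added for 2–4 h, fluorescence read at ex 536/em 588 nm. IC50 from sigmoidal curve. Duplicate, with an independent repeat for actives.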

[7] = system: Leishmania amazonensis; assay: Inhibition of sterol biosynthesis in Leishmania mexicana amazonensis promastigotes assessed as reduction in exogenous cholesterol level at 10 uM after 96 hrs by gas-liquid chromatography; assay type: functional; set-up: scale not given: the % may be the effect or the level left; outline: as §1
[8] = system: Trypanosoma brucei rhodesiense; assay: Trypanocidal activity against Trypanosoma brucei rhodesiense STIB 900 bloodstream form after 72 hrs by resazurin assay; assay type: functional, organism-based; conditions: STIB 900, 72 h
Outline: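 T. b. rhodesiense STIB 900 bloodstream forms in MEM with 2-mercaptoethanol and 15% heat-inactivated horse serum, with serial drug dilutions. Incubated 72 h at 37°C in 5% CO2. Resazurin added for 2–4 h more, fluorescence read at ex 536/em 588 nm. IC50 from sigmoidal curve. Duplicate, with an independent repeat for actives.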

[9] = system: Plasmodium falciparum; assay: Antiplasmodial activity after 48 hrs against chloroquine and pyrimethamine-resistant Plasmodium falciparum K1 in human erythrocytes by [3H]hypoxanthine uptake; assay type: functional, organism-based
Outline: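 P. falciparum K1 in human red cells in RPMI 1640 with 5% Albumax, exposed to serial drug dilutions. Incubated 48 h at 37°C under reduced oxygen, then 0.5 μCi [³H]hypoxanthine per well for 24 h more. Cells harvested onto glass-fibre filters and counted by scintillation. Result expressed as % of untreated control, with IC50 from sigmoidal curve. Duplicate, plus an independent repeat for actives.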

[10] = system: Leishmania amazonensis; assay: Inhibition of sterol biosynthesis in Leishmania mexicana amazonensis promastigotes assessed as reduction in endogenous 5-dehydro episterol level at 10 uM after 96 hrs by gas-liquid chromatography; assay type: functional; set-up: scale not given: the % may be the effect or the level left; outline: as §1

COCCCOc1ccc(C#C[C@@]2(O)CN3CCC2CC3)c(Cc2ccccc2)n1
IC50 [1]: 0.033 µM

CO[C@H]1CN(c2ccc(C#C[C@@]3(O)CN4CCC3CC4)c(Cc3ccccc3)n2)C[C@H]1O
IC50 [1]: 0.013 µM

OC1(C#Cc2cccnc2)CN2CCC1CC2 (stereo not drawn)
MIC [2]: > 10 µM
IC50 [3]: 9.2 µM
Activity [4]: 11.2%
IC50 [5]: > 131 µM
IC50 [6]: > 394 µM
Activity [7]: 12.9%
IC50 [8]: 173 µM
IC50 [9]: 18.9 µM
Activity [10]: 75.9%
IC50 [1]: > 1 µM

OC[C@H]1CC2CCN1C[C@@H]2C#Cc1cnc2ccccc2c1 (stereo partly drawn)
MIC [2]: > 10 µM
IC50 [3]: 40.3 µM
Activity [4]: 11.6%
IC50 [5]: 33.8 µM
IC50 [6]: 38.9 µM
Activity [7]: 18.7%
IC50 [8]: 10.9 µM
IC50 [9]: 2.7 µM
Activity [10]: 69.7%
IC50 [1]: > 1 µM

OC1(C#Cc2cnccn2)CN2CCC1CC2 (stereo not drawn)
MIC [2]: 3 µM (≈ 0.688 µg/mL)
Activity [4]: 14.2%
Activity [7]: 33.8%
Activity [10]: 52%
IC50 [1]: > 1 µM

Cc1ccc(N)cc1C#CC1(O)CN2CCC1CC2 (stereo not drawn)
MIC [2]: > 10 µM
IC50 [3]: 28.5 µM
Activity [4]: 6.5%
IC50 [5]: > 117 µM
IC50 [6]: > 351 µM
Activity [7]: 20.7%
IC50 [8]: 62.4 µM
IC50 [9]: 11.7 µM
Activity [10]: 72.8%
IC50 [1]: > 1 µM

OC1(C#Cc2ccc3cc[nH]c3c2)CN2CCC1CC2 (stereo not drawn)
MIC [2]: > 10 µM
IC50 [3]: 11.4 µM
Activity [4]: 17.5%
IC50 [5]: 26.2 µM
IC50 [6]: > 338 µM
Activity [7]: 19.9%
IC50 [8]: 19.9 µM
IC50 [9]: 7.1 µM
Activity [10]: 62.6%
IC50 [1]: > 1 µM

Nc1ccc(C#CC2(O)CN3CCC2CC3)cn1 (stereo not drawn)
MIC [2]: > 10 µM
IC50 [3]: 10.8 µM
Activity [4]: 11.6%
IC50 [5]: 97 µM
IC50 [6]: > 370 µM
Activity [7]: 13.2%
IC50 [8]: 5.7 µM
IC50 [9]: > 21 µM
Activity [10]: 75.2%
IC50 [1]: > 1 µM

OC1(C#Cc2ccc(Cl)nc2)CN2CCC1CC2 (stereo not drawn)
MIC [2]: > 10 µM
IC50 [3]: 16.3 µM
Activity [4]: 8.2%
IC50 [5]: > 114 µM
IC50 [6]: > 342 µM
Activity [7]: 20.1%
IC50 [8]: 53.3 µM
IC50 [9]: 9.3 µM
Activity [10]: 71.7%
IC50 [1]: > 1 µM

COC(=O)c1ccc(N)c(C#CC2(O)CN3CCC2CC3)c1 (stereo not drawn)
MIC [2]: > 10 µM
IC50 [3]: 17.2 µM
Activity [4]: 6.4%
IC50 [5]: 44.9 µM
IC50 [6]: > 300 µM
Activity [7]: 19.3%
IC50 [8]: 30.8 µM
IC50 [9]: 10.9 µM
Activity [10]: 74.3%
IC50 [1]: > 1 µM

OC[C@H]1CC2CCN1C[C@@H]2C#Cc1ccc2ccccc2c1 (stereo partly drawn)
MIC [2]: > 10 µM
IC50 [3]: 12 µM
Activity [4]: 11.2%
IC50 [5]: 5.3 µM
IC50 [6]: 50.4 µM
Activity [7]: 23.1%
IC50 [8]: 1.4 µM
IC50 [9]: 3 µM
Activity [10]: 65.7%
IC50 [1]: > 1 µM

CCOc1ccc(C#CC2(O)CN3CCC2CC3)cc1 (stereo not drawn)
MIC [2]: > 10 µM
IC50 [3]: 10.5 µM
Activity [4]: 24.6%
IC50 [5]: 21.2 µM
IC50 [6]: > 332 µM
Activity [7]: 30%
IC50 [8]: 5.4 µM
IC50 [9]: 5.9 µM
Activity [10]: 45.4%

O=C(O)c1cc(C#CC2(O)CN3CCC2CC3)ccc1O (stereo not drawn)
MIC [2]: > 10 µM
Activity [4]: 5.6%
Activity [7]: 20.4%
Activity [10]: 74%
IC50 [1]: > 1 µM

CC(=O)c1ccc(C#CC2(O)CN3CCC2CC3)s1 (stereo not drawn)
MIC [2]: > 10 µM
IC50 [3]: 18.9 µM
Activity [4]: 9.9%
IC50 [5]: 72.6 µM
IC50 [6]: 194 µM
Activity [7]: 22.3%
IC50 [8]: 30.3 µM
IC50 [9]: 10.2 µM
Activity [10]: 67.8%
IC50 [1]: > 1 µM

CCCCCCCCCCCCCCCCOP(=O)([O-])OCC[N+](C)(C)C [MILTEFOSINE]
IC50 [3]: 0.338 µM

COc1cc([C@@H]2c3cc4c(cc3[C@H](O)[C@H]3COC(=O)[C@H]23)OCO4)cc(OC)c1OC [PODOFILOX]
IC50 [6]: 0.014 µM
